Source: PubChem BioAssay
An excerpt weighted towards active compounds, which were near 1.5% of everything screened.
UCH37 DUB inh: inhibitors of human deubiquitinating enzyme UCH37; Q9Y5K5; purified proteasome/UCH37, Ub-AMC cleavage fluorescence; inhibition, % (concentration not given with the values); 330,000 tested, 0.33% active;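 active means mean inhibition over replicate wells above about 20%, limit read from the data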;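 further: 0% = compound-free wells with enzyme and 100% = wells lacking proteasome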
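Assay system: Proteasome-bound UCH37. Buffer or medium: pH 7.4 Tris-HCl (50 mM) with ovalbumin, ATP-MgCl2, DTT. Incubation: 30 min preincubation with enzyme, 25 min cleavage at room temperature. Measured by: fluorescence, ex 355 nm, em 460 nm. Read-out basis: percent inhibition. Control set: wells without proteasome as full block, compound-free enzyme plus substrate as uninhibited.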
MT1-MMP act inh: MT1-MMP (human) activation inhibition; P50281; HT1080 RFP-PRO-GFP cells, GFP/RFP ratio fluorescence, overnight; percent of plate control window, DMSO zero; GFP/RFP ratio change, % at 20 µM; 360,000 tested, 0.061% active; AID 651647;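 active means GFP/RFP ratio change of at least 30% with cell ATP level not reduced by more than half and red fluorescence within 50% of control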
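Assay system: HT1080 RFP-PRO-GFP cells | Dosing: 20 µM single dose, 1% DMSO | Incubation: Cells overnight before dosing, compound overnight, 37 °C, 5% CO2 | Evaluation: GFP/RFP fluorescence ratio | Control set: DMSO-only wells and HT1080 RFP-L50D-GFP cell wells as references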
DAGLB inhibitor: blocks human DAGLB lipase activity; inhibition, % at 5.17 µM; HEK293T DAGLB membrane lysate, EnzChek fluorogenic substrate; Q8NCG7; 340,000 tested, 0.059% active; AID 504411; in the data active means inhibition above about 34%;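 further: 0% = enzyme with vehicle and 100% = wells lacking enzyme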
Target sequence (Q8NCG7 whole entry, looked up): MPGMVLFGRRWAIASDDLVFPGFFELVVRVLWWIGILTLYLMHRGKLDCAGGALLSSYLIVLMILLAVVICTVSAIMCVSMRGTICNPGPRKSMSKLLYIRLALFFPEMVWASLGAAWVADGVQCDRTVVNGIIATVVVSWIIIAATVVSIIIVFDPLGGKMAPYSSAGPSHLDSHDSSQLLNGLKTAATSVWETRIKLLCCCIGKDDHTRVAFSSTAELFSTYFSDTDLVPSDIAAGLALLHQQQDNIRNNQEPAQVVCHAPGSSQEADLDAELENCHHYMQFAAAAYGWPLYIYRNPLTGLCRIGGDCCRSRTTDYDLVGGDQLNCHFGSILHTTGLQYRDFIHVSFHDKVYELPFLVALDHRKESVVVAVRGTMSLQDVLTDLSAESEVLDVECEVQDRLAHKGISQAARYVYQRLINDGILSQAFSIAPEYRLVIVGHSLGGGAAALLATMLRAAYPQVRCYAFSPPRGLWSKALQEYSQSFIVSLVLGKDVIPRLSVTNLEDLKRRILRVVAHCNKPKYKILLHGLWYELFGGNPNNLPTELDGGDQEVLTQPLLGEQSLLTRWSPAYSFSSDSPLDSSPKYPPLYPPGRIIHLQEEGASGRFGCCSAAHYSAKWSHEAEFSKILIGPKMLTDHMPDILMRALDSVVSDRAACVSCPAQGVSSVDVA
CTSL1 counter: blocks F. hepatica cathepsin L1 in PFM18AAP counter-screen | recombinant F. hepatica cathepsin L1, Z-Leu-Arg-MCA fluorescence | 300,000 tested, 0.49% active | inhibition, % at 5.96 µM;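 active means inhibition above the mean of all tested compounds plus 3 SD, set per screening campaign, cut at about 17% in these data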;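 further: 0% = plate median of test compound wells and 100% = 1 µM Z-Phe-Ala-diazomethylketone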
NRP1-CendR mod: alters CendR peptide binding to human NRP-1; O14786; FAM-RPARPAR peptide binding to NRP-1, fluorescence polarization; inhibition, % at 25 µM; 360,000 tested, 0.85% active;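 active means inhibition or corrected inhibition above about 18%, plus a signal ratio from 0.5 to 1.5, limit read from the data, passing the limit was not always enough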
Active calls of the source: *; . = no result shown; ! = not active in a repeat.

SMILES	UCH37 DUB inh	MT1-MMP act inh	DAGLB inhibitor	CTSL1 counter	NRP1-CendR mod
CC(C)(C)c1ccc(CNc2ccc([N+](=O)[O-])cn2)cc1	-1.8	-0.3	-3.6	2.1	31.8*
COc1ccc2nc(NC(=O)CN3CCOCC3)sc2c1	1.2	-1.8	-0.6	1.3	21.3*
Cc1cccc(NCC(=O)NN=Cc2cccc(Br)c2)c1	1.7	.	.	.	.
Cc1cc(C)nc(N=C(NC(=O)c2ccccc2)Nc2ccccc2)n1	-0.6	.	.	.	.
C=C1CCN([C@@H](Cc2ccccc2)C(=O)Nc2ccc(OC)cc2)S(=O)(=O)c2ccccc21	2.2	-3.7	-7.0	-0.1	27.1*
N#CC(=NNc1ccc(Br)cc1)C(=N)N1CCOCC1	17.8	.	.	.	.
CCOc1cc(C2C3=C(CCCC3=O)OC3=C2C(=O)CCC3)cc([N+](=O)[O-])c1O	10.1	2.3	1.9	0.7	26.2*
Cc1cc(SCC(=O)c2ccccc2)nc(C)n1	6.0	3.9	-5.8	-0.6	26.1*
COC(=O)c1c(NC(=O)c2ccc([N+](=O)[O-])o2)sc2c1CCN(C(C)C)C2	.	-6.2	3.0	25.6*	-3.4
CCn1cc(C(=O)NCCc2ccccc2)c(=O)c2cc(S(=O)(=O)N3CCCC3)ccc21	3.9	1.5	-0.3	17.2*	-10.8
Cc1ccc(S(=O)(=O)N2CCC(=O)N(CCOC(=O)Nc3ccccc3C)CC2)cc1	3.1	3.7	-1.8	0.1	19.2*
CCS(=O)(=O)c1nc(S(=O)(=O)c2ccc(Cl)cc2)c(N2CCOCC2)s1	5.2	-3.7	-3.8	3.5	35.0*
COc1ccc(NC(=O)c2cc(CN3C(=O)c4ccccc4C3=O)ccc2OC)cn1	9.7	-8.4	-2.5	1.4	-8.8
COc1ccc(C(=O)NC2CC2)cc1OC1CCN(Cc2ccc(F)cc2)CC1	2.6	-3.8	1.4	.	11.9
CCCCCCCCCCS(=O)(=O)NN=Cc1ccccc1OC	2.8	.	.	.	.
CCOC(=O)Nc1cccc(OCC(=O)Nc2ccccc2OCC)c1	1.9	-5.0	-7.1	29.7*	-5.7
CCOC(=O)N1CCC(n2c(SCC(=O)NCCC3=CCCCC3)nc3ccccc3c2=O)CC1	24.4*	0.8	-3.3	2.5	-7.7
CCOC(=O)/C=C/C(=O)Nc1cccc([N+](=O)[O-])c1	7.9	1.0	-0.2	17.6*	3.1
CCN(CC)CCn1c(NCc2ccco2)nc2ccccc21	1.4	2.9	-1.7	-2.0	7.2
Cc1ccsc1C=NNC(=O)Cc1ccc(Cl)cc1	4.5	.	.	.	.
O=C(CCC(=O)OCC(=O)c1ccc(-c2ccccc2)cc1)Nc1cccc(Cl)c1	3.2	-2.7	-2.3	-20.2	-2.0
NCCc1cnc[nH]1	1.2	6.6	0.2	-1.7	19.2*!
CC(C)(C)c1cc[n+](-c2[nH]c(=O)sc2C=N/N=C(\[O-])c2ccccc2)cc1	21.2*	.	.	.	.
Cc1ccc(S(=O)(=O)N2CCC(C(N)=O)CC2)cc1[N+](=O)[O-]	0.0	-0.4	-0.8	-2.9	27.2*
CCCNC(=O)c1nn2c(C(F)(F)F)cc(-c3ccccc3)nc2c1Cl	-28.9	-0.5	-3.3	4.3	7.2
SMILES	UCH37 DUB inh	MT1-MMP act inh	DAGLB inhibitor	CTSL1 counter	NRP1-CendR mod
O=C(NN=Cc1ccc2c(c1)OCO2)c1cccnc1	7.2	.	.	.	.
COc1cc(-c2c(C#N)c(N)nc3c2CCCC3)ccc1O	-2.3	8.3	0.2	1.1	-0.6
CCOC(=O)/C(C#N)=N\Nc1cc(Cl)ccc1OC	.	0.0	-4.3	32.3*	-61.7
Cc1nnc2n1NC(c1ccc(Cl)cc1)C(C(=O)N1CCC(C)CC1)S2 (stereo not drawn)	-2.1	13.1	-0.8	-1.7	22.7*
Cc1ccc(S(=O)(=O)NN=C(c2ccccc2)C2CC2)cc1	5.8	.	.	.	.
O=C(c1ccc(-c2ccccc2Cl)s1)N1CCOCC1	4.4	0.5	-2.0	-0.8	34.6*
CCN(CC(=O)NCc1cccs1)C(=O)c1ccc(S(=O)(=O)N(C)C)cc1	2.3	1.0	-0.3	-2.9	-0.4
c1ccc(-c2ccc3sccc3n2)cc1	1.2	-2.3	-6.0	3.8	27.4*
COC(=O)c1ccccc1NC(=O)CSc1nc(N)cc(N)n1	5.1	3.0	0.0	2.6	1.0
O=C(NC1CC1)C1=C[C@@H](c2ccc3c(c2)OCO3)C[C@@H](OCCCCO)O1	-1.3	4.7	0.0	1.1	27.7*
CC(=O)Nc1ccc(C(C)=NNC(=O)C2CC2c2ccccc2)cc1 (stereo not drawn)	2.1	.	.	.	.
Cc1ccccc1C(=O)NNC(=O)CSc1nc2ccccc2c(=O)[nH]1	2.9	2.5	1.1	18.2*	-8.2
CCN(CC)S(=O)(=O)c1ccc(N=NC2=C(O)CC(C)(C)CC2=O)cc1	11.6	2.1	-0.1	1.5	10.1
CCOc1ccc(-c2c(C(=O)NN=Cc3ccncc3)nnn2-c2nonc2N)cc1	0.9	.	.	.	.
CC(=O)CS(=O)(=O)c1ccc(Oc2ccc(S(=O)(=O)CC(C)=O)cc2)cc1	4.3	-1.1	3.0	24.4*	-2.3
O=C(CSc1ccccc1)N1CCN(c2ccc(F)cc2)CC1	2.1	2.8	-8.0	17.4*	5.3
COc1ccc(N2C(=O)C3C(C2=O)C3(c2ccccc2)c2ccccc2)cc1 (stereo not drawn)	6.2	0.7	-3.5	-2.1	9.3
Nc1nnnn1N=Cc1ccc(Br)cc1	1.7	.	.	.	.
O=C(CCl)N1CCCC1c1ccc2c(c1)OCCO2 (stereo not drawn)	.	1.4	1.2	74.9*	-0.3
CCOC(=O)c1[nH]c2ccc(OC)cc2c1NC(=O)c1ccc2c(c1)OCO2	-1.8	1.5	-1.5	-0.9	2.7
O=[N+]([O-])c1cccc(-c2ccc(C=NNC(=S)NCc3ccco3)o2)c1	5.6	.	.	.	.
Cn1c(N=Cc2ccc3c(c2)OCO3)nc2ccccc21	5.0	.	.	.	.
O=C(NN=Cc1c(F)c(F)c(F)c(F)c1F)c1cccc(S(=O)(=O)N2CCOCC2)c1	-0.3	.	.	.	.
COc1cc(C(=O)NCC(=O)NN=Cc2ccccn2)cc(OC)c1OC	2.3	.	.	.	.
Cc1ccc(S(=O)(=O)NNC(=O)C(=O)NNS(=O)(=O)c2ccc(C)cc2)cc1	1.8	2.7	1.9	0.2	16.9
SMILES	UCH37 DUB inh	MT1-MMP act inh	DAGLB inhibitor	CTSL1 counter	NRP1-CendR mod
Cn1cccc1C=Nn1c(-c2ccccc2)n[nH]c1=S	2.0	.	.	.	.
Cc1ccc(-n2c(SCC(=O)OC(C)C)nnc2-c2ccccn2)cc1	0.1	-8.7	-0.9	-4.0	5.8
NC(=O)C(c1ccc(Cl)cc1)c1ncc(C(F)(F)F)cc1Cl (stereo not drawn)	5.4	-5.4	0.3	4.2	10.6
Cc1cccc(C(CC(=O)NCCc2ccccc2)c2ccccc2)c1O (stereo not drawn)	-1.2	-2.1	-4.6	-4.2	21.1*
O=C(COC(=O)[C@@H]1CCCN1C(=O)c1cccs1)Nc1ccc(Br)cc1	-1.2	1.3	-6.3	.	-17.3
O=[N+]([O-])c1cc(C=NO)ccc1SCc1ccccc1	6.3	.	.	.	.
C=CCc1cccc(/C=N/n2c(C)nnc2C)c1O	.	-7.0	-1.6	-1.8	19.5*
